Measurements reported in ChEMBL document CHEMBL4699465, “Isolation of Isotrichophycin C and Trichophycins G-I from a Collection of Trichodesmium thiebautii” (J Nat Prod, 2020).

test system: N2a; assay: Cytotoxicity against mouse Neuro-2a cells assessed as reduction in cell viability incubated for 72 hrs by MTT assay; type: functional, cell-based
In short: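 Murine neuroblastoma neuro-2A cells were tested over a range of concentrations, with four technical replicates per concentration. Each assay was run in triplicate. Doxorubicin served as the positive control. EC50 was taken from concentration–viability curves.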

Q: How did the EC50 turn out when C#CCCCCC/C(=C/Cl)CC[C@H](O)/C=C(\C)[C@H](O)CC=C was run?
A: > 50 µM

Q: Which EC50 does the source give for COC1=CC(=O)O[C@@H]([C@H](C)C[C@H](C)CC(C)=O)C1 here?
A: > 100 µM

Q: With C#CCCC/C(=C/Cl)C[C@H](O)CC[C@@H](C)C[C@@H](C)[C@H](O)CCCC[C@@H](C)[C@H](O)CC=C as the compound, how does the EC50 read?
A: 12 µM

Q: How did the EC50 turn out when C[C@H](CC[C@@H](O)C/C(=C/Cl)CCCC#CBr)C[C@@H](C)[C@@H](O)C/C=C/Cl was run?
A: > 100 µM

Q: With C=CC[C@@H](OC(C)=O)[C@H](C)CCCC[C@@H](OC(C)=O)[C@H](C)C[C@H](C)CC[C@H](C/C(=C\Cl)Cc1ccccc1)OC(C)=O as the compound, how does the EC50 read?
A: > 100 µM

Q: C[C@H](CC[C@@H](O)C/C(=C/Cl)Cc1ccccc1)C[C@@H](C)[C@@H](O)C/C=C/Cl was tested. Which EC50 did it give?
A: 24 µM

Q: C[C@H](CC[C@@H](O)C/C(=C\Cl)Cc1ccccc1)C[C@@H](C)[C@@H](O)C/C=C/Cl was tested. Which EC50 did it give?
A: 13 µM

Q: With CCC(=O)N(C)CCC/C(=C\Cl)C/C=C(\C)C[C@@H](C)C[C@@H](C)[C@H]1CC(OC)=CC(=O)O1 as the compound, how does the EC50 read?
A: 14 µM

Q: How did the EC50 turn out when C#CCCC/C(=C\Cl)C[C@H](O)CC[C@@H](C)C[C@@H](C)[C@@H](O)C/C=C/Cl was run?
A: 40 µM

Q: With C=CC[C@@H](O)[C@H](C)CCCC[C@@H](O)[C@H](C)C[C@H](C)CC[C@@H](O)C/C(=C\Cl)Cc1ccccc1 as the compound, how does the EC50 read?
A: 6.5 µM

Q: How did the EC50 turn out when C=CC[C@H](O)[C@H](C)C[C@H](C)CC[C@@H](O)C/C(=C\Cl)Cc1ccccc1 was run?
A: 8.4 µM

Q: How did the EC50 turn out when COC1=CC(=O)O[C@@H]([C@H](C)C[C@H](C)CC[C@@H](O)C/C(=C/Cl)Cc2ccccc2)C1 was run?
A: 15 µM

Q: Which EC50 does the source give for CC(=O)O[C@H](CC[C@@H](C)C[C@@H](C)[C@H](C/C=C/Cl)OC(C)=O)C/C(=C\Cl)Cc1ccccc1 here?
A: > 100 µM

Q: C=CC[C@@H](O)/C(C)=C/[C@@H](O)CC/C(=C\Cl)Cc1ccccc1 was tested. Which EC50 did it give?
A: > 50 µM

Q: COc1cccc2c1C(=O)c1c(O)c3c(c(O)c1C2=O)C[C@@](O)(C(=O)CO)C[C@@H]3O[C@H]1C[C@H](N)[C@H](O)[C@H](C)O1 [DOXORUBICIN] was tested. Which EC50 did it give?
A: 127 µM
